According to PubChem BioAssay AID602299 (The Scripps Research Institute Molecular Screening Center, 2012):
Calls of active or inactive are those of the source.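 The calls were made as follows: active = inhibition of 50% or more of probe labeling of the enzyme band; inactive = inhibition below 50%.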

Biological target: Diacylglycerol lipase-beta (Mus musculus) (UniProt Q91WC9)
Assay: blocking of probe labeling on DAGLb – biochemical, gel-based fluorescence, overexpressed mouse, set 2, late-stage follow-up (AID 602299)
Details: HEK293T membrane overexpressed mouse DAGLb, gel ABPP fluorescence; at 10 µM; active compounds read high
Outline: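 Material: mouse DAGLb-overexpressing HEK293T membrane proteome; Quantity: 0.3 mg/mL membrane protein; Also added: HT-01 probe, 1 µM; Times: 30 min compound pre-incubation then 30 min probe labeling, 37 °C; Signal: in-gel fluorescence scanning after reducing SDS-PAGE separation; Read-out: % inhibition from band optical density.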

Sequence of Diacylglycerol lipase-beta (Mus musculus) (Q91WC9 whole entry, looked up): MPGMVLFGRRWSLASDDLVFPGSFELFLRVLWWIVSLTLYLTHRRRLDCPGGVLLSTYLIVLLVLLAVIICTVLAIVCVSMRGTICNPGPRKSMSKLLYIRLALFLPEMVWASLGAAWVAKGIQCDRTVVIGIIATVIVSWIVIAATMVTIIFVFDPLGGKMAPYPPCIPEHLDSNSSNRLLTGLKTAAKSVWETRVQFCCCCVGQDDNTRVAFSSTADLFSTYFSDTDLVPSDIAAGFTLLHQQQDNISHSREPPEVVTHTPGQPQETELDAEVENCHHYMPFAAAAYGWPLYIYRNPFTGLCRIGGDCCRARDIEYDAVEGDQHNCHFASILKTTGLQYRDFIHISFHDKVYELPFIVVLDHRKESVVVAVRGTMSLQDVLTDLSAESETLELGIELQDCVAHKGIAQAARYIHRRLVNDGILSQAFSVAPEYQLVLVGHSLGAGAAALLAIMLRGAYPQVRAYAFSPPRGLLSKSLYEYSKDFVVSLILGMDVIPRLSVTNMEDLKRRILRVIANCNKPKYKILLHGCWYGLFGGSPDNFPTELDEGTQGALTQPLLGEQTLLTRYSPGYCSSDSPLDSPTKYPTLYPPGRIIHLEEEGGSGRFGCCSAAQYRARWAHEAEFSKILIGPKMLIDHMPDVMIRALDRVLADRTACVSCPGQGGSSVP

Row | inhibition | SMILES
1 | 50% | O=C(N1CCCCC1c1ccccc1)n1cc(-c2ccc(-c3ccccc3)cc2)nn1 (stereo not drawn)
2 | 11% (inactive) | COc1ccc(-c2ccc(-c3cn(C(=O)N4CCCCC4c4ccccc4)nn3)cc2)cc1 (stereo not drawn)
3 | 39% (inactive) | O=C(N1CCCCC1c1ccccc1)n1cc(C(O)(c2ccccc2)c2ccccc2)nn1 (stereo not drawn)
4 | 98% | COc1ccccc1-c1ccc(-c2cn(C(=O)N3CCC(Cc4ccccc4)CC3)nn2)cc1
5 | 69% | COc1ccccc1-c1ccc(-c2cn(C(=O)N3CCCCC3CCc3ccccc3)nn2)cc1 (stereo not drawn)
6 | 99% | COc1ccccc1-c1ccc(-c2cn(C(=O)N3CCCC(Cc4ccccc4)C3)nn2)cc1 (stereo not drawn)
7 | 59% | O=C(N1CCCCC1CCc1ccccc1)n1cc(-c2ccc(-c3ccccc3)cc2)nn1 (stereo not drawn)
8 | 64% | COc1ccccc1-c1ccc(-c2cn(C(=O)N3CCCCC3c3ccccc3)nn2)cc1 (stereo not drawn)
